Published values of several laboratories.
Each line is one published result; the experiments were not run side by side.

SMILES	test system	setting	concentration
CC(C)(Nc1nc(-c2ccccn2)nc2ccccc12)c1ccccn1	female BALB/c mouse, plasma	intravenous, 1 mg/kg, 8 h	6 ng/mL
CC(C)Cc1nn(C)c(=O)c2c(SCCCO)n(Cc3cccc4ccccc34)cc12	mouse, brain	intraperitoneal, 20 mg/kg, 7 days	0 nM
CC(C)Oc1cccc(-c2cnc(N3CCC(C(N)=O)CC3)s2)c1	male Swiss mouse, plasma	oral, 30 mg/kg, 0 h, single dose	0 nM
CC(C)CN(C[C@@H](O)[C@H](Cc1ccccc1)NC(=O)O[C@H]1CO[C@H]2OCC[C@H]21)S(=O)(=O)c1ccc(N)cc1	BALB/c mouse, plasma	intravenous, 2.5 mg/kg, 3 h	23.9 ng/mL
c1ccc(-c2nc(N3CCC(c4ccccn4)C3)c3ccccc3n2)nc1 (centres unmarked)	female BALB/c mouse, plasma	oral, 50 mg/kg, 4 h	826 ng/mL
O=S(=O)(c1ccc(-c2ccc3nccc(Nc4ccncn4)c3c2)cc1)N1CCOCC1	female BALB/c mouse, plasma	intraperitoneal, 10 mg/kg, 4 h	1350 ng/mL
O=c1nc(N2CCN(CC3CCCCC3)CC2)sc2c([N+](=O)[O-])cc(C(F)(F)F)cc12	CD-1 mouse, plasma	intravenous, 10 mg/kg, 8 h	44.4 ng/mL
O=C(O)C1CCN(c2ncc(-c3ccc4c(c3)OCCCO4)s2)CC1	male Swiss mouse, plasma	oral, 30 mg/kg, 30 min, single dose	14800 ng/mL
